Data set [1] deals with Glutamate NMDA receptor. The data set is described as follows: Displacement of [3H]MDL-105519 from glycine binding site of NMDA receptor in rat cortical membrane by liquid scintillation counting. The format is cell membranes. The essentials: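 Washed rat cortical membranes in 50 mM Tris–HCl (pH 8.0) were incubated 45 min at 4 °C with [3H]MDL-105,519 (2 nM) plus buffer or displacer. Nonspecific binding was defined with excess unlabeled glycine. Samples were filtered on GF/B, washed three times with ice-cold buffer, and counted by liquid scintillation. Ki came from three determinations, each in triplicate.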
A general note: Displacement assays read how much labelled ligand stays bound in the presence of the test substance.

A short description of data set [2]: n-Octanol-sodium phosphate buffer partition coefficient, log D at pH 7.4 after 15 mins by shake-flask method. It is filed as physicochemical. The essentials:
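Compound (1–2 mg) was shaken 15 min at ambient temperature in n-octanol and 10 mM phosphate buffer (pH 7.4). The mixture was centrifuged at 2500 rpm for 5 min, and both layers were analysed by HPLC (n=3).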

Data set [3] addresses T1, Glutamate NMDA receptor (Rattus norvegicus) (UniProt P35439+Q00959+Q00960+Q00961+Q62645+Q8VHN2+Q9R1M7). The data set can be described thus: Binding affinity to glycine binding site of NMDA receptor in thalamus of rat brain by autoradiography. The format is tissue-based. To be noted: tested as the 11C-labelled form. The essentials: (§1)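 Rat brain sagittal sections were preincubated 30 min at 25 °C in 50 mM Tris–HCl (pH 7.4), then incubated 30 min at 25 °C with the [11C]radioligand (1.59–2.13 nM). Sections were rinsed twice for 3 min in cold buffer, dipped in cold water, dried, and exposed to imaging plates for 60 min. Nonspecific binding was taken with the corresponding unlabeled ligand; specific binding is given per region.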

The target in data set [4] is T1, Glutamate NMDA receptor (Rattus norvegicus). The data set is described as follows: Binding affinity to glycine binding site of NMDA receptor in hippocampus of rat brain by autoradiography in presence of glycine. It is filed as tissue-based. To be noted: tested as the 11C-labelled form. The method, boiled down: (§2)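 Hippocampal binding on rat brain slices: 30 min at 25 °C in 50 mM Tris–HCl (pH 7.4) with [11C]radioligand (1.59–2.13 nM), with or without a glycine-site drug (agonists at 1 mM). Slices were rinsed, dried and exposed to imaging plates for 60 min. PSL with drug was divided by PSL without drug to give % total binding, averaged over at least triplicate sections from three animals.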

Data set [5] has the same target. The data set is described as follows: Binding affinity to glycine binding site of NMDA receptor in cerebral cortex of rat brain by autoradiography. The format is tissue-based. The conditions noted are these: tested as the 11C-labelled form. The method, boiled down: as §1
For data set [6] the target is unchanged. The data set can be described thus: Binding affinity to glycine binding site of NMDA receptor in hippocampus of rat brain by autoradiography in presence of glycine-site antagonist MDL-105519. The format is tissue-based. The conditions noted are these: tested as the 11C-labelled form. The essentials:
as §2

The target is the same in data set [7]. The data set can be described thus: Binding affinity to glycine binding site of NMDA receptor in hippocampus of rat brain by autoradiography in presence of glycine-site antagonist methoxy-MDL-104653. The conditions noted are these: tested as the 11C-labelled form. It is filed as tissue-based. The essentials:
as §2

Data set [8] shares this target. The data set is described as follows: Binding affinity to glycine binding site of NMDA receptor in cerebellum of rat brain by autoradiography. It is filed as tissue-based. To be noted: tested as the 11C-labelled form. The essentials: as §1
Data set [9] has the same target. The data set can be described thus: Binding affinity to glycine binding site of NMDA receptor in striatum of rat brain by autoradiography. The format is tissue-based. To be noted: tested as the 11C-labelled form. The method, boiled down:
as §1

The target is the same in data set [10]. The data set can be described thus: Binding affinity to glycine binding site of NMDA receptor in hippocampus of rat brain by autoradiography. The format is tissue-based. To be noted: tested as the 11C-labelled form. The essentials:
as §1

Data set [11] shares this target. The data set can be described thus: Binding affinity to glycine binding site of NMDA receptor in hippocampus of rat brain by autoradiography in presence of glycine-site agonist D-serine. The conditions noted are these: tested as the 11C-labelled form. It is filed as tissue-based. The essentials: as §2
Data set [12] shares this target. The data set can be described thus: Binding affinity to glycine binding site of NMDA receptor in hippocampus of rat brain by autoradiography in presence of glycine-site antagonist L-703717. It is filed as tissue-based. The conditions noted are these: tested as the 11C-labelled form. The essentials:
as §2

Data set [13] deals with Glutamate NMDA receptor. The data set is described as follows: Binding affinity to glycine binding site of NMDA receptor in rat brain. The format is tissue-based.
Data set [14] can be described thus: Metabolic stability in ddY mouse brain at 7.4 MBq, iv after 30 mins by radio-TLC analysis. The format is ADME, organism-based. To be noted: 40 MBq, in the assay text read “40 MBq” for “7.4 MBq”, read-out: Activity. The essentials:
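Mice received [11C]radioligand (40 MBq) iv and were killed at 30 min. Whole brain was homogenized in ice-cold MeOH and centrifuged at 10,000 rpm for 1 min at 4 °C. Extracts were analysed by radio-TLC using CHCl3/CH3CN 3:1, CHCl3/MeOH 9:1, or CH3CN as mobile phase; intact parent fraction was recorded.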

Data set [15] in a line: Ratio of drug level in cerebellum to blood of ddY mouse at 7.4 MBq, iv after 30 mins. The format is ADME, organism-based. The method, boiled down:
(§3)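 ddY mice (35–45 g) received about 7.4 MBq of [11C]radioligand in 0.2 ml into the tail vein and were decapitated at 1 or 30 min. Blood, cerebrum and cerebellum were gamma-counted with decay correction and expressed as % injected dose/g; tissue/blood ratios were derived. n=3 or 5.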

Data set [16] concerns Blood. The data set is described as follows: Biodistribution in ddY mouse blood assessed per gram of tissue at 7.4 MBq, iv after 1 min by gamma counting. It is filed as ADME, organism-based. The conditions noted are these: in vivo. The method, boiled down:
as §3

The nature of data set [17]: Plasma protein binding in rat at 0.67 to 0.89 […] after 30 mins by ultrafiltration. The format is ADME, cell-free. To be noted: read-out: PPB (converted). The essentials: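 Rat serum was diluted 10-fold in 66 mM phosphate buffer (pH 7.4) containing [11C]radioligand (0.67–0.89 MBq) and incubated 30 min at 30 °C. It was then ultrafiltered by centrifugation at 2000 rpm for 15 min. Radioactivity in whole plasma and in filtrate was counted to give % bound (mean, n=3).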

The subject of data set [18] is Cerebellum. The data set is described as follows: Biodistribution in ddY mouse cerebellum assessed per gram of tissue at 40 MBq, iv after 30 mins by gamma counting in presence of 5-ethyl-7-chloro-4-hydroxy-3-(3-[11C]methylaminophenyl)-2(1H)-quinolone. The conditions noted are these: in vivo, 0.5 h, in the assay text read “7.4 MBq” for “40 MBq”. It is filed as ADME, organism-based. The method, boiled down: (§4)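 Blocking study: [11C]radioligand was mixed with unlabeled ligand (2 mg/kg) and injected iv into ddY mice. Animals were killed at 30 min; blood, cerebrum and cerebellum were gamma-counted and expressed as % dose/g and tissue/blood ratios. Comparison with controls used the Mann–Whitney U-test.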

For data set [19], the system named is Blood. The data set can be described thus: Biodistribution in ddY mouse blood assessed per gram of tissue at 40 MBq, iv after 30 mins by gamma counting in presence of 5-ethyl-7-chloro-4-hydroxy-3-(3-[11C]methylaminophenyl)-2(1H)-quinolone. It is filed as ADME, organism-based. The conditions noted are these: in vivo, 0.5 h. The method, boiled down:
as §4

Data set [20] has as its system Blood. The data set is described as follows: Biodistribution in ddY mouse blood assessed per gram of tissue at 7.4 MBq, iv after 30 mins by gamma counting. It is filed as ADME, organism-based. The conditions noted are these: in vivo, 0.5 h. The essentials: as §3
The nature of data set [21]: Ratio of drug level in cerebellum to blood of ddY mouse at 40 MBq, iv after 30 mins in presence of 5-ethyl-7-chloro-4-hydroxy-3-(3-[11C]methylaminophenyl)-2(1H)-quinolone. It is filed as ADME, organism-based. The conditions noted are these: in vivo, 0.5 h, in the assay text read “7.4 MBq” for “40 MBq”. The essentials: as §4
The nature of data set [22]: Biodistribution in ddY mouse cerebrum assessed per gram of tissue at 7.4 MBq, iv after 30 mins by gamma counting. It is filed as ADME, organism-based. To be noted: in vivo, 0.5 h. The method, boiled down:
as §3

The nature of data set [23]: Biodistribution in ddY mouse cerebrum assessed per gram of tissue at 7.4 MBq, iv after 1 min by gamma counting. The format is ADME, organism-based. The conditions noted are these: in vivo. The essentials:
as §3

Data set [24] can be described thus: Ratio of drug level in cerebrum to blood of ddY mouse at 7.4 MBq, iv after 1 min. It is filed as ADME, organism-based. The essentials:
as §3

The nature of data set [25]: Metabolic stability in ddY mouse blood at 7.4 MBq, iv after 30 mins by radio-TLC analysis. The conditions noted are these: 40 MBq, in the assay text read “40 MBq” for “7.4 MBq”, read-out: Activity. It is filed as ADME, organism-based.
In data set [26] the test system is Cerebellum. The data set can be described thus: Biodistribution in ddY mouse cerebellum assessed per gram of tissue at 7.4 MBq, iv after 30 mins by gamma counting. The format is ADME, organism-based. To be noted: in vivo, 0.5 h. The method, boiled down:
as §3

The nature of data set [27]: Ratio of drug level in cerebrum to blood of ddY mouse at 40 MBq, iv after 30 mins in presence of 5-ethyl-7-chloro-4-hydroxy-3-(3-[11C]methylaminophenyl)-2(1H)-quinolone. The format is ADME, organism-based. To be noted: in vivo, 0.5 h, in the assay text read “7.4 MBq” for “40 MBq”. The essentials:
as §4

The test system of data set [28] is Cerebellum. The data set can be described thus: Biodistribution in ddY mouse cerebellum assessed per gram of tissue at 7.4 MBq, iv after 1 min by gamma counting. It is filed as ADME, organism-based. To be noted: in vivo. The essentials:
as §3

Data set [29] can be described thus: Ratio of drug level in cerebellum to blood of ddY mouse at 7.4 MBq, iv after 1 min. It is filed as ADME, organism-based. The method, boiled down:
as §3

Data set [30] in a line: Biodistribution in ddY mouse cerebrum assessed per gram of tissue at 40 MBq, iv after 30 mins by gamma counting in presence of 5-ethyl-7-chloro-4-hydroxy-3-(3-[11C]methylaminophenyl)-2(1H)-quinolone. The format is ADME, organism-based. The conditions noted are these: in vivo, 0.5 h, in the assay text read “7.4 MBq” for “40 MBq”. The essentials:
as §4

Data set [31] in a line: Ratio of drug level in cerebrum to blood of ddY mouse at 7.4 MBq, iv after 30 mins. The format is ADME, organism-based. The method, boiled down: as §3

The source of these data is ChEMBL document CHEMBL1152423, “Development of N-[11C]methylamino 4-hydroxy-2(1H)-quinolone derivatives as PET radioligands for the glycine-binding site of NMDA receptors” (Bioorg Med Chem, 2009).

Active and inactive are the calls of the source. The calls are words filed in the database; no cut-off is given here.

The term Ki denotes a measure of affinity in units of concentration, obtained from inhibition or displacement. Lower therefore signals higher affinity. `COc1ccc(Nc2cccc(-c3c(O)c4ccc(Cl)cc4[nH]c3=O)c2)cc1` registered a Ki in data set [1] of 23.6 nM.

Broadly, the logD is the decadic logarithm of the distribution of all forms, ionised or not, between an organic phase and buffer at a given pH. For `CNc1ccc(Cc2cccc(-c3c(O)c4ccc(Cl)cc4[nH]c3=O)c2)cc1`, the logD at 0.25 h in data set [2] was 3. Also, the result in data set [3], in data set [5] and in [9] was Active. The Activity amounted to 46% in [4]; 58% in [6]; 58% in data set [7]; 30% in [8]; 70% in [10]; 46% in data set [11]. The Activity in data set [12] stood at 58%. Moreover, affinity in data set [1] was put at a Ki of 11.7 nM.

With `COc1cccc(-c2c(O)nc3cc(Cl)ccc3c2O)c1`, in [13], the affinity corresponds to a Ki of 167 nM.

In data set [1], `CN(C)c1ccc(Cc2cccc(-c3c(O)c4ccc(Cl)cc4[nH]c3=O)c2)cc1` came in with an inhibition constant Ki of 22.2 nM.

For the compound `CCc1cc(Cl)cc2[nH]c(=O)c(-c3cccc(N(C)C)c3)c(O)c12`, the Ki in [1] came out at 34.3 nM.

As a reminder, the Kp is tissue or fluid exposure divided by exposure in the circulation. In the case of `CCc1cc(Cl)cc2[nH]c(=O)c(-c3cccc(N[11CH3])c3)c(O)c12`, the remaining at 0.5 h in [14] was 70%; in [25] it was 93%. Moreover, the Kp at 0.5 h worked out at 0.058 in data set [15] and 0.042 in data set [31]. Further, the Drug uptake is 20.91 %ID in [16]; 0.34 %ID in data set [18]; 7.77 %ID in data set [19]; 9.08 %ID/g in data set [20]; 0.38 %ID/g in data set [22]; 0.47 %ID in data set [23]. The Drug uptake was determined as 0.53 %ID/g in [26], 0.87 %ID in data set [28] and 0.34 %ID in [30]. Moreover, the fraction unbound at 0.5 h in data set [17] was 0.29. Further, the Ratio in [21] and in data set [27] was 0.044 each time. For the same compound, the Kp at 1 min was 0.022 in data set [24] and 0.042 in data set [29].

For the compound `COc1cccc(-c2c(O)c3c(N)cc(Cl)cc3[nH]c2=O)c1`, in data set [1], affinity was put at a Ki of 119 nM.

Compound `COc1cccc(-c2c(O)c3c(I)cc(Cl)cc3[nH]c2=O)c1` displayed an inhibition constant (Ki) in data set [13] of 10.3 nM.
